Laboratory results published in ChEMBL document CHEMBL4011643, “Triaryl Benzimidazoles as a New Class of Antibacterial Agents against Resistant Pathogenic Microorganisms” (J Med Chem, 2017).
Converted amounts (≈) assume the structure as drawn. The source made the active and inactive calls. No cut-off for these calls is given here.

Tests used:
[1] = test system: Enterococcus faecalis; experiment: Antibacterial activity against vancomycin-resistant Enterococcus faecalis NCTC 12201 after 20 hrs by broth microdilution method; assay type: functional; conditions: NCTC 12201, 20 h
Summary of the method: (§1)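 Broth microdilution in Tryptic Soy Broth; growth read as OD600 after 20 h. MIC taken as the lowest drug concentration giving OD600 below 0.1. Run in triplicate.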

[2] = test system: Staphylococcus aureus; experiment: Inhibition of Staphylococcus aureus DNA gyrase assessed as reduction in pNO1 supercoiling at 0.5 ug/mL by fluorescent dye-based assay
Summary of the method: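 Supercoiling plate assay run per the kit instructions. S. aureus gyrase was incubated with compound and plasmid pNO1. Negatively supercoiled plasmid was captured by a triplex-forming oligonucleotide, stained with a fluorescent dye and read by fluorescence (excitation 485 nm). Percent inhibition was reported.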

[3] = test system: Staphylococcus aureus; experiment: Antibacterial activity against methicillin-sensitive Staphylococcus aureus ATCC 9144 after 20 hrs by broth microdilution method; assay type: functional; conditions: ATCC 9144, 20 h
Summary of the method: (§2)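 Broth microdilution in Tryptic Soy Broth, done in triplicate. Growth was read as OD600 after 20 h. MIC is the lowest drug concentration giving OD600 below 0.1.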

[4] = test system: Enterococcus faecalis; experiment: Antibacterial activity against vancomycin-sensitive Enterococcus faecalis NCTC 775 after 20 hrs by broth microdilution method; assay type: functional; conditions: NCTC 775, 20 h; summary of the method: as §2
[5] = test system: Staphylococcus aureus; experiment: Antibacterial activity against methicillin-resistant Staphylococcus aureus EMRSA-15 after 20 hrs by broth microdilution method; assay type: functional; conditions: EMRSA-15, 20 h; summary of the method: as §1
[6] = test system: Staphylococcus aureus; experiment: Antibacterial activity against methicillin-resistant Staphylococcus aureus MRSA252 after 20 hrs by broth microdilution method; assay type: functional; conditions: MRSA252, 20 h; summary of the method: as §1
[7] = test system: Staphylococcus aureus; experiment: Bactericidal activity against methicillin-resistant Staphylococcus aureus EMRSA-15 assessed as time required to kill bacteria by 3 log10CFU/ml at 4 times MIC by Miles Misra dilution method; assay type: functional
Summary of the method: (§3)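 Flasks of TSB inoculated at ~10^6 cfu/mL, compound added at 4 × MIC, shaken at 200 rpm and 37 °C. Samples taken at 1, 2, 4, 6 and 24 h and plated by Miles Misra dilution for CFU/mL. Bactericidal means a loss of >3 log CFU/mL. Three independent repeats, error bars SD.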

[8] = test system: Enterococcus faecalis; experiment: Bactericidal activity against vancomycin-resistant Enterococcus faecalis NCTC 12201 assessed as time required to kill bacteria by <3 log10CFU/ml at 4 times MIC by Miles Misra dilution method; assay type: functional; summary of the method: as §3
[9] = test system: Enterococcus faecium; experiment: Antibacterial activity against vancomycin-resistant Enterococcus faecium NCTC 12204 after 20 hrs by broth microdilution method; assay type: functional; conditions: NCTC 12204, 20 h; summary of the method: as §1
[10] = test system: Staphylococcus aureus; experiment: Bactericidal activity against methicillin-resistant Staphylococcus aureus EMRSA-15 assessed as time required to kill bacteria by >6 log10CFU/ml at 4 times MIC by Miles Misra dilution method; assay type: functional; summary of the method: as §3
[11] = test system: Pseudomonas aeruginosa; experiment: Antibacterial activity against Pseudomonas aeruginosa PAO1 after 20 hrs in the presence of Pa-beta-N and magnesium ions by broth microdilution method; assay type: functional; conditions: PAO1, 20 h; summary of the method: as §2
[12] = test system: Klebsiella pneumoniae; experiment: Antibacterial activity against Klebsiella pneumoniae NCTC 13368 after 20 hrs by broth microdilution method; assay type: functional; conditions: NCTC 13368, 20 h; summary of the method: as §2
[13] = test system: Acinetobacter baumannii; experiment: Antibacterial activity against Acinetobacter baumannii ATCC 17978 after 20 hrs in the presence of PMBN by broth microdilution method; assay type: functional; conditions: ATCC 17978, 20 h; summary of the method: as §2
[14] = test system: Acinetobacter baumannii; experiment: Antibacterial activity against Acinetobacter baumannii AYE after 20 hrs by broth microdilution method; assay type: functional; summary of the method: as §2
[15] = test system: Enterococcus faecalis; experiment: Bactericidal activity against vancomycin-resistant Enterococcus faecalis NCTC 12201 at 4 times MIC after 24 hrs by Miles Misra dilution method; assay type: functional; summary of the method: as §3
[16] = test system: Klebsiella pneumoniae; experiment: Antibacterial activity against Klebsiella pneumoniae NCTC 13368 after 20 hrs in the presence of Pa-beta-N and magnesium ions by broth microdilution method; assay type: functional; conditions: NCTC 13368, 20 h; summary of the method: as §2
[17] = Stabilization of FAM/TAMRA-labeled AT-rich DNA duplex (unknown origin) assessed as change in melting temperature at 1 uM by FRET-based assay
Summary of the method: (§4)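 FRET melting of a FAM/TAMRA-labelled AT-rich oligonucleotide, 400 nM working solution in 50 mM potassium, 50 mM cacodylate, pH 7.4. DNA was annealed at 85 °C for 6 min, then held at 25 °C for 5 h, and mixed 1:1 with sample. Fluorescence was read every 0.5 °C from 30 to 100 °C, with a 30 s hold per step. ΔTm is measured against the blank, in triplicate.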

[18] = test system: Enterococcus faecalis; experiment: Bactericidal activity against vancomycin-resistant Enterococcus faecalis NCTC 12201 assessed as time required to kill bacteria by >6 log10CFU/ml at 4 times MIC by Miles Misra dilution method; assay type: functional; summary of the method: as §3
[19] = test system: Acinetobacter baumannii; experiment: Antibacterial activity against Acinetobacter baumannii AYE after 20 hrs in the presence of PMBN by broth microdilution method; assay type: functional; summary of the method: as §2
[20] = test system: Pseudomonas aeruginosa; experiment: Antibacterial activity against Pseudomonas aeruginosa NCTC 13437 after 20 hrs in the presence of Pa-beta-N and magnesium ions by broth microdilution method; assay type: functional; conditions: NCTC 13437, 20 h; summary of the method: as §2
[21] = Cytotoxicity against human HeLa cells assessed as cell viability at 25 uM after 24 hrs by MTT assay; assay type: cell-based; conditions: read-out: Activity
Summary of the method: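 HeLa cells, 10000 per well, were grown at 37 °C in 5% CO2 and allowed to settle for 24 h. Compound was then added in triplicate for 24 h of continuous exposure. Viability was read by MTT colorimetry, with absorbance at 570 nm.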

[22] = test system: Pseudomonas aeruginosa; experiment: Antibacterial activity against Pseudomonas aeruginosa NCTC 13437 after 20 hrs in the presence of PMBN by broth microdilution method; assay type: functional; conditions: NCTC 13437, 20 h; summary of the method: as §2
[23] = test system: Pseudomonas aeruginosa; experiment: Antibacterial activity against Pseudomonas aeruginosa NCTC 13437 after 20 hrs by broth microdilution method; assay type: functional; conditions: NCTC 13437, 20 h; summary of the method: as §2
[24] = test system: Acinetobacter baumannii; experiment: Antibacterial activity against Acinetobacter baumannii ATCC 17978 after 20 hrs in the presence of Pa-beta-N and magnesium ions by broth microdilution method; assay type: functional; conditions: ATCC 17978, 20 h; summary of the method: as §2
[25] = test system: Acinetobacter baumannii; experiment: Antibacterial activity against Acinetobacter baumannii AYE after 20 hrs in the presence of Pa-beta-N and magnesium ions by broth microdilution method; assay type: functional; summary of the method: as §2
[26] = test system: Klebsiella pneumoniae; experiment: Antibacterial activity against Klebsiella pneumoniae NCTC 13368 after 20 hrs in the presence of PMBN by broth microdilution method; assay type: functional; conditions: NCTC 13368, 20 h; summary of the method: as §2
[27] = test system: Pseudomonas aeruginosa; experiment: Antibacterial activity against Pseudomonas aeruginosa PAO1 after 20 hrs in the presence of PMBN by broth microdilution method; assay type: functional; conditions: PAO1, 20 h; summary of the method: as §2
[28] = test system: Klebsiella pneumoniae; experiment: Antibacterial activity against Klebsiella pneumoniae M6 after 20 hrs in the presence of PMBN by broth microdilution method; assay type: functional; conditions: M6, 20 h; summary of the method: as §2
[29] = test system: Klebsiella pneumoniae; experiment: Antibacterial activity against Klebsiella pneumoniae M6 after 20 hrs in the presence of Pa-beta-N and magnesium ions by broth microdilution method; assay type: functional; conditions: M6, 20 h; summary of the method: as §2
[30] = test system: Acinetobacter baumannii; experiment: Antibacterial activity against Acinetobacter baumannii ATCC 17978 after 20 hrs by broth microdilution method; assay type: functional; conditions: ATCC 17978, 20 h; summary of the method: as §2
[31] = test system: Klebsiella pneumoniae; experiment: Antibacterial activity against Klebsiella pneumoniae M6 after 20 hrs by broth microdilution method; assay type: functional; conditions: M6, 20 h; summary of the method: as §2
[32] = Stabilization of FAM/TAMRA-labeled AT-rich DNA duplex (unknown origin) assessed as change in melting temperature at 5 uM by FRET-based assay; summary of the method: as §4
[33] = test system: Pseudomonas aeruginosa; experiment: Antibacterial activity against Pseudomonas aeruginosa PAO1 after 20 hrs by broth microdilution method; assay type: functional; conditions: PAO1, 20 h; summary of the method: as §2

For `C[C@H]1COc2c(N3CCN(C)CC3)c(F)cc3c(=O)c(C(=O)O)cn1c23.C[C@H]1COc2c(N3CCN(C)CC3)c(F)cc3c(=O)c(C(=O)O)cn1c23.O` [LEVOFLOXACIN], the MIC [1] was 1 µg/mL, the inhibition [2] was 57.9% and the MIC [3] was 0.12 µg/mL. It also gave an MIC [4] of 1 µg/mL, an MIC [5] of 8 µg/mL and an MIC [6] of 8 µg/mL. The Time [7] was 6 h, the Time [8] was 24 h and the MIC [9] was 0.5 µg/mL. For the same compound, the Time [10] was 24 h.
Compound `Cc1nc2ccc(C(=O)Nc3cccc(-c4ccc(-n5c(C)nc6cc(C(=O)NCCN(C)C)ccc65)nc4)c3)cc2[nH]1` has an MIC [11] of over 32 µg/mL, an MIC [12] of over 32 µg/mL and an MIC [1] of 1 µg/mL (≈ 1.75 µM). It also gave an MIC [3] of 2 µg/mL (≈ 3.49 µM), an MIC [13] of 32 µg/mL and an MIC [4] of 4 µg/mL (≈ 6.98 µM). The MIC [5] was 2 µg/mL (≈ 3.49 µM), the MIC [14] was over 32 µg/mL and the MIC [6] was 8 µg/mL (≈ 14 µM). For the same compound, the Activity [15] was “inactive”, the MIC [16] was over 32 µg/mL and the deltaTm [17] was 0.2 °C. It also gave a Time [18] of 4 h, an MIC [19] of 32 µg/mL and an MIC [20] of over 32 µg/mL. For the same compound, the MIC [9] was 2 µg/mL (≈ 3.49 µM), the viability at 24 h, 25 µM [21] was over 98% and the MIC [22] was over 32 µg/mL. For the same compound, the MIC [23] was over 32 µg/mL, the MIC [24] was 32 µg/mL and the Time [10] was 4 h. The MIC [25] was over 32 µg/mL, the MIC [26] was over 32 µg/mL and the MIC [27] was over 32 µg/mL. It also gave an MIC [28] of 16 µg/mL, an MIC [29] of over 32 µg/mL and an MIC [30] of over 32 µg/mL. It also gave an MIC [31] of over 32 µg/mL, a deltaTm [32] of 0.9 °C and an MIC [33] of over 32 µg/mL.
